Compounds with a hit are over-represented: about 6.7% of the library has one in this group of screens.
Beta cell apopt: blocks beta cell apoptosis. INS-1E cytokine-induced death, ATP luminescence, 48 h; percent of positive-control rescue, neutral wells zero. 300,000 compounds, 0.8% hits. AID 435005. protection from apoptosis, % (test concentration not listed);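 active = Every replicate reaches about 75%, or at least half do and their mean reaches it too, limit read from the data; inconclusive = At least half of replicates reach the limit but their mean does not; inactive = Under half of replicates reach the limit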;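 note: 0% = cytokine-treated negative control wells and 100% = positive control rescue; higher means more ATP so stronger rescue from cytokine killing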
T cruzi repl: blocks replication of Trypanosoma cruzi | 300,000 compounds, 1.4% hits | T. cruzi beta-gal in NIH3T3, luminescence, 90 h | inhibition, % (no concentration beside the values);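 active = mean inhibition across valid replicates above about 55%, limit read from the data; inconclusive = mean below that limit but half or more replicates reach it; inactive = mean below it, under half of replicates reach it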;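 note: signal also drops with host cell toxicity which is not excluded here; 0% = plate median of DMSO wells and 100% = zero luminescence signal; higher percent means less beta-gal luminescence so fewer parasites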
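System: Mouse NIH/3T3 fibroblasts infected with β-gal-expressing T. cruzi Tulahuen C4 | Quantity: NIH/3T3 cells, 5,000 per well | Reagent: 5000 reporter trypomastigotes per well | Dosing: Compound pinned at 50 nL/well, DMSO | Schedule: 3 h host attachment, then at least 90 h co-culture | Detection: GalScreen luminescence, 60 min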
NR3A LBD binder: modulators (binders) of human NR3A ligand-binding domain. NR3A LBD differential scanning fluorimetry, Tm shift; 0% = protein alone, 100% = glycine-bound protein. 340,000 compounds, 2.5% hits. Tm shift relative to glycine control, % at 25 µM;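 active = melting temperature shift of at least 10% of the positive control shift, at one fixed dose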
PREPL inhibitor: human PREPL enzyme inhibition. recombinant PREPL, fluorescence polarization activity-based probe. AID 2751. 320,000 compounds, 0.68% hits. inhibition, % at 5.96 µM; in the data active = inhibition above about 43%;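 note: 0% = enzyme with DMSO and 100% = wells lacking enzyme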
Target sequence (Q4J6C6 whole entry, looked up): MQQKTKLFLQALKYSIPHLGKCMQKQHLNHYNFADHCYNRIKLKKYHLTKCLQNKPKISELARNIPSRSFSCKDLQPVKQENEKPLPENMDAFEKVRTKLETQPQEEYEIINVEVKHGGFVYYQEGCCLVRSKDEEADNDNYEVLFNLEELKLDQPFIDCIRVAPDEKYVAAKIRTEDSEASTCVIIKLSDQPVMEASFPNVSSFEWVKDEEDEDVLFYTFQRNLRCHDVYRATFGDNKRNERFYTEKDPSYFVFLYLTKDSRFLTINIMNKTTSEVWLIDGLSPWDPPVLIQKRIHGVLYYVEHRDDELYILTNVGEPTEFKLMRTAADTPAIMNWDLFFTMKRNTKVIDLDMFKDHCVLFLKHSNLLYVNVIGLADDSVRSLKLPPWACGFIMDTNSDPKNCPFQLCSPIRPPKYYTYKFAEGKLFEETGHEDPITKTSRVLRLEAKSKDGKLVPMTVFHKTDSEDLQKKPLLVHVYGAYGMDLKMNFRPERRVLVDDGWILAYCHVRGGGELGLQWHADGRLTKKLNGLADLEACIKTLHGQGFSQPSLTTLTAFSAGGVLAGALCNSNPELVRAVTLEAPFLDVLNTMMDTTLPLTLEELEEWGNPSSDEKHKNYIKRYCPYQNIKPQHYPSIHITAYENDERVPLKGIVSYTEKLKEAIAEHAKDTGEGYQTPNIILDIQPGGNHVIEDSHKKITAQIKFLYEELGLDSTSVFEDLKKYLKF
CSC inhib: cancer stem cell inhibition; 300,000 compounds, 1.1% hits; inhibition, % at 7.5 µM; AID 2717; cancer stem cell-like cells viability, luminescence; in the data active = inhibition above about 75%; inconclusive = no clear call, values can overlap the other calls; tested in HMLE shEcad cells
CHOP inhibitor: inhibitors of CHOP induction in ER stress response; CHO-K1 CHOP-promoter luciferase, tunicamycin-induced, 15-18 h; inhibition, % at 10 µM; 220,000 compounds, 3.8% hits; AID 2732;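 active = compounds that reduced the stress-induced luciferase reporter signal by more than about 70% of percent inhibition, limit read from the data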;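 note: 0% = tunicamycin plus vehicle and 100% = wells without tunicamycin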
Numbers without * were called inactive; ? = inconclusive; / = no result shown; ! = not active in a repeat.

SMILES	Beta cell apopt	T cruzi repl	NR3A LBD binder	PREPL inhibitor	CSC inhib	CHOP inhibitor
CCC(=O)NC(C)c1cc(Cl)c2cccnc2c1O (centres undefined)	-7	/	-1	4	-4	/
Nc1cc(Cl)ccc1C(=O)OCC(=O)N1CCOCC1	7	-11	1	5	9	-9
O=C(Nc1ccc2c(c1)C(=O)c1ccccc1-2)c1ccccc1	/	/	18*	/	/	/
COc1cc(Cn2nnc3ccccc32)cc(Br)c1O	-1	-2	0	7	-11	/
COc1ccc(NS(=O)(=O)c2cc(NC(=O)C(CC(C)C)NC(N)=O)ccc2N2CCOCC2)cc1 (centres undefined)	/	/	2	/	/	/
CN(C)c1ccc2nc3ccc(=[N+](C)C)cc-3sc2c1	/	43	-4	21	96*	42
Cc1ccc(C)n1-n1c(C)nc2sc(-c3ccccc3)cc2c1=O	7	11	-2	10	12	77*
CCCCC1=CC2=CC(=O)C(C)(OC(=O)CC)C(=O)C2=CN1CCOC (centres undefined)	-1	-3	61*	2	3	-9
CCOC(=O)C1=C(CN2CCN(C(=O)c3ccco3)CC2)NC(=O)NC1c1ccccc1 (centres undefined)	-2	-10	2	4	-20	/
Cc1ccn(C(=O)c2ccc(NC(=O)CC(C)C)cc2)n1	-4	-6	1	71*	-3	-3
O=c1c2ccccc2c(/C=N/c2ncn[nH]2)c(O)n1Cc1ccccc1	7	31	15*!	11	13	16
Cc1ccc(C)c(Nc2nc(-c3ccncc3)nc3ccccc23)c1	7	51	-5	2	15	/
Cc1ccc(NC(=O)Cn2nc(-c3ccccc3)nc2-c2ccccc2)c(C)c1	9	27	5	-4	-10	43
CCN(c1ccccc1)S(=O)(=O)c1ccc(NC(=O)c2nc(S(C)(=O)=O)ncc2Cl)cc1	98*	0	-12	-5	99*	/
Cc1ccc(CNC(=O)Cn2nnc(C(=O)Nc3cc(C)ccc3C)c2N)cc1	12	-2	15*	2	6	/
CN(C(=S)NC(=O)C1CC1)c1ccc(O)cc1	0	/	3	10	-5	/
CC(=O)c1ccc(Sc2nnnn2-c2ccccc2)c([N+](=O)[O-])c1	-8	-8	0	3	39	-17
COc1ccccc1NC(=S)NC(=O)c1ccc(Cn2cc(Br)cn2)cc1	-3	10	-3	-4	-13	25
Cc1cc(C)c(C(=O)NC2CCCc3c2cnn3-c2cccc(C)c2C)o1 (centres undefined)	5	28	-1	-3	23	/
COc1ccc([C@@H]2CC(=O)c3c(O)cc(O)cc3O2)cc1O	1	/	-3	1	2	/
CC(=O)c1c(C)[nH]c(C(=O)Nc2nc(-c3ccc(-c4ccccc4)cc3)cs2)c1C	44	69*	11*	8	50	34
COc1cccc(NC(=O)Cn2nnc(C(=O)Nc3cc(Cl)ccc3OC)c2N)c1	8	-27	25*	-15	-8	/
COc1ccc(-c2sc3ccc(N4CCOCC4)cc3c2C#CC2(O)CCCCC2)cc1	4	/	-6	36	106*	/
Nc1nc2ccccc2n1CCOc1ccc(Br)cc1	7	23	-1	-60	6	/
CCC(=O)OCCNc1cc(Sc2nc3ccccc3s2)c2nonc2c1[N+](=O)[O-]	22	46	-21	10	106*	113*
SMILES	Beta cell apopt	T cruzi repl	NR3A LBD binder	PREPL inhibitor	CSC inhib	CHOP inhibitor
Cc1ccc(N2CC(NC(=O)C3CC3)CC2=O)cc1 (centres undefined)	/	-3	/	15	-3	/
Cc1ccc(N=C2NC(=O)CS2)cc1C	-8	-7	0	-1	1	/
CCc1nc2ccccc2c(C(=O)OCC(=O)Nc2cccc(S(=O)(=O)N3CCOCC3)c2)c1C	0	-21	10	7	3	31
Cc1ccc(C(=O)CSc2nnc(-c3c[nH]c4ccccc34)o2)cc1	-4	3	2	2	-2	95*
COc1ccc(N2CCN(c3ncnc4scc(-c5ccc(C)cc5)c34)CC2)cc1	21	58*	-4	23	52	/
COc1ccc(NC(=O)c2sc(NC(=O)COc3ccccc3)nc2C)cc1	1	6	14*	13	14	33
CC1(C)Cc2c(C#N)c(N3CCN(C(=O)c4ccco4)CC3)nc(Cc3ccccc3)c2CO1	14	5	3	5	/	88*
CCCCC(=O)NC(c1ccccc1Cl)c1c(O)ccc2ccccc12 (centres undefined)	1	26	1	9	-12	46
COc1ccc(CC(=O)NCc2ccc(F)cc2)cc1S(=O)(=O)N1CCOCC1	-3	/	0	5	/	/
COC(=O)c1c(O)cc(C(C)(C)C)n(-c2ccccc2)c1=O	-4	-5	18*	-2	-2	-20
Oc1cccc(Nc2nc(-c3ccccc3Cl)nc3ccccc23)c1	1	4	17*	5	30	/
Cc1cccc(C)c1NC(=O)C(c1ccc([N+](=O)[O-])cc1)N(C)C(=O)c1ccccn1 (centres undefined)	9	-13	-5	9	9	21
Nc1nc2ccc(N3CCOCC3)cc2s1	2	/	12*	-3	-3	1
COC(=O)c1ccc(NC(=O)CSC2=NC(=O)C(c3ccccc3)C(=O)N2)cc1 (centres undefined)	-4	-4	12*	-1	-9	38
Cc1ccc(NC(=S)N2CCn3cccc3C2c2cccnc2)cc1 (centres undefined)	-3	-5	-5	14	-8	5
CC[C@@H]1C/C=C\Cc2ccccc2[C@H](C(=O)C[C@H](O)CC(C)=O)OC1=O	-8	/	0	22	/	/
CS(=O)(=O)c1ccc(-c2sc3ccccc3c2C(=O)NCCCN2CCOCC2)cc1	/	/	-2	16	/	/
CCOC(=O)c1c2c(n(Cc3ccccc3)c1C)C(=O)C(=O)c1ccccc1-2	/	/	-2	/	/	/
CC1(C)Cc2c(cnn2-c2ccccc2)-c2c1c1ccccc1n2CC(O)CBr (centres undefined)	2	18	-6	27	18	95*
Cc1cc(C(=O)OCC(=O)c2cccs2)ccc1[N+](=O)[O-]	/	/	0	/	/	/
O=C(CCCOc1ccc(Cl)cc1Cl)N/N=C/c1cccc([N+](=O)[O-])c1	-3	-10	1	-9	/	76*
O=C(COC(=O)Cc1ccc(S(=O)(=O)N2CCOCC2)s1)Nc1ccccc1Cl	1	/	-2	13	-12	/
Cc1ccc(-n2cc(CN(C)Cc3nccn3C)c(-c3ccc(F)cc3)n2)cc1	1	48	0	-13	8	30
Cc1nc2cc(-c3ccc(Cl)cc3)nn2c(C)c1CCC(=O)NC(C)c1ccc2c(c1)OCCO2 (centres undefined)	10	28	-9	-5	12	79*
CCCC(=O)NC(c1ccc(Cl)cc1Cl)c1ccc2cccnc2c1O (centres undefined)	94*	64*	-5	0	109*	/
COc1ccc(C(=O)/C=C/c2ccc(N3CCCCC3)c([N+](=O)[O-])c2)cc1	9	6	2	1	?	-13
COc1cc(/C=C/c2[nH]c(=O)[nH]c(=O)c2[N+](=O)[O-])ccc1OCCC(C)C	10	-3	-11	-4	77*	-13

Screening results: PubChem, several laboratories
